Screening data deposited in PubChem BioAssay by Sanford-Burnham Center for Chemical Genomics.
Apaf1 activ: activators of human Apaf-1 apoptosome. activity change, negative = activation, % at 20 µM. Apaf-1 apoptosome caspase-3 activation, DEVD-Rh110 fluorescence; hits give low values. actives 0.31% (n = 330,000);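 active means activity change at or below -40% at 20 µM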
Target sequence (O14727 whole entry, looked up): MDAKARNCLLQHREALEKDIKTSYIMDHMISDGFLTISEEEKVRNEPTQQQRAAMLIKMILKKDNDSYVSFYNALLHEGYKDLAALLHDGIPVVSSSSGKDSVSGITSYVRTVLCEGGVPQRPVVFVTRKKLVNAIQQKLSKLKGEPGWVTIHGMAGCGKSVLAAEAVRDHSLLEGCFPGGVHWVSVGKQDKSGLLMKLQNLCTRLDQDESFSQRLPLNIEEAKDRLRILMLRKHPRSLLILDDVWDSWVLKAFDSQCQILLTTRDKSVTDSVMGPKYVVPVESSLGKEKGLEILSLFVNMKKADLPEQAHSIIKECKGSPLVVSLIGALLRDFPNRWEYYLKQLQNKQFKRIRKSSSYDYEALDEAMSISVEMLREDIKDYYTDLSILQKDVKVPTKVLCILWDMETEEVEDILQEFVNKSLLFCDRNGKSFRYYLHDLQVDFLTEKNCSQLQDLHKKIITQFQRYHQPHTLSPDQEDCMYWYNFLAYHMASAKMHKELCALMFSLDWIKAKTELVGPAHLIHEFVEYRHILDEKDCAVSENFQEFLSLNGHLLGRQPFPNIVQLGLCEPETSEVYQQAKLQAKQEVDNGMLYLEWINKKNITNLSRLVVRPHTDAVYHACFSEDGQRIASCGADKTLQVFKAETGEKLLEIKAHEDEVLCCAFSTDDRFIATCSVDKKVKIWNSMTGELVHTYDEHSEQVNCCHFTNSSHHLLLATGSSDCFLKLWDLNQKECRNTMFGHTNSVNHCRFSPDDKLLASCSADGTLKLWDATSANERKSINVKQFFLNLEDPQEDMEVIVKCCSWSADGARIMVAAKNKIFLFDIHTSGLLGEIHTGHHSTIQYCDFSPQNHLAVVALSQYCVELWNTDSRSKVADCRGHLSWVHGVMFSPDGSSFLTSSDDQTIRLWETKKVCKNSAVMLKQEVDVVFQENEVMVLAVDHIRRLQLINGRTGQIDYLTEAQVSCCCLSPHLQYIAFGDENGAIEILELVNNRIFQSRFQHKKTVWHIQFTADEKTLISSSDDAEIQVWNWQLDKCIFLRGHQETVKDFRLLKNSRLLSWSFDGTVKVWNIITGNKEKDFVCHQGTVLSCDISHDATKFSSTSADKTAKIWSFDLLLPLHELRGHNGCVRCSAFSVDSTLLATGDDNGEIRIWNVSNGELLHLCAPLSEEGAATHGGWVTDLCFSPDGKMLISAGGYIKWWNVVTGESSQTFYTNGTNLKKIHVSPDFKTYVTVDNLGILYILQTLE
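System: Reconstituted apoptosome of Apaf-1, cytochrome c, caspase-9, procaspase-3 | Reagent: dATP, cytochrome c, and (Z-DEVD)2-Rh110 caspase-3 substrate | Times: 30 min compound preincubation and 50 min reaction, both room temperature | Detection: Caspase-3-released Rh110 fluorescence, 540 nm emission, 480 nm excitation | Measure: Caspase-3 activity via Apaf-1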
Rh110 act interf: interferes with Rh110 fluorescence, flagging false Apaf-1 activators; shares compounds with Apaf1 activ; Rh110 fluorescence interference, quenched caspase reaction, Ex480/Em540; fluorescence interference (activity change), % at 20 µM, hits read low; 980 tested, under 10 active;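 active means mean activity change at or below -40% when tested at 20 µM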
Apaf-1 act conf2: confirmation of human Apaf-1 activators | AID 504617 | activity change, negative = activation, % at 20 µM | actives 5% (n = 980) | shares compounds with Apaf1 activ | reconstituted apoptosome caspase-3 activity, DEVD-Rh110 fluorescence; hits give low values;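 active means mean activity change at or below -40%, meaning activation of 40% or more, at 20 µM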
* marks the source's active call; other numbers are inactive results; . = no result given. The list is a sample of the results.

SMILES | Apaf1 activ | Rh110 act interf | Apaf-1 act conf2
Cc1cc(C(=O)OCC(=O)Nc2ccccc2C#N)c(C)o1 | -45* | -11 | 7
O=C(Nc1cccc([N+](=O)[O-])c1)Nc1ccc2c(c1)OCCO2 | -288* | 5 | 3
N#Cc1c(N)n(-c2ccccc2N)c2nc3ccccc3nc12 | 69 | . | .
COCCN1C=C2C(=O)C(C)(OC(=O)CCC(=O)OC)C(=O)C=C2C=C1C1CC1 (stereo not drawn) | 43 | . | .
CCOC(=O)c1c(NC(=O)c2ccco2)n(C2CCCCC2)c2nc3ccccc3nc12 | 88 | . | .
CCCNc1c(F)c(F)c2c(C)c3ccccc3nc2c1F | 51 | . | .
COc1ccc(C(=O)n2nc(-c3ccccc3)nc2N)cc1OC | -363* | -6 | 10
COc1cc(/C=C/C(=O)OCC(=O)Nc2ccc(C)cc2[N+](=O)[O-])ccc1O | -94* | -2 | -37
Cc1cccc(-n2ncc3c2CCCC3NC(=O)CN2CCCC2=O)c1C (stereo not drawn) | -203* | 5 | 4
Cc1c(N=Cc2cc3c(cc2[N+](=O)[O-])OCO3)cccc1[N+](=O)[O-] | 44 | . | .
CCOc1cc(NCc2ccccc2)c2ncn(C(C)C)c2c1 | 42 | . | .
CCCCCCN(C(=O)CCCCCN1C(=O)NC(c2ccc(-c3ccccc3)cc2)C(C(=O)OCc2ccccc2)=C1C)C(C(=O)NCCCC)c1cccc(C(=O)OC)c1 (stereo not drawn) | 79 | . | .
C#CCOCCOCCOCCNc1nc(N2CCN(C(=O)CCCCCCCCCCNC(=O)[C@H](CCCN=C(N)N)n3cc(C[C@@H](C)CC)nn3)CC2)nc(N2CCN(C(=O)CCCCCCCCCCNC(=O)[C@@H]([C@H](C)CC)n3cc(CCCCCN)nn3)CC2)n1 | 80 | . | .
COc1ccc(-c2nn(-c3ccccc3)cc2/C=C(/C#N)C(N)=O)cc1[N+](=O)[O-] | -57* | 12 | -23
CCOC(=O)C1=C(C)Nc2nc(SCC)nn2C1c1ccc(OC)cc1 (stereo not drawn) | -56* | 15 | 16
Nc1ccc(Br)c2cccnc12 | 85 | . | .
CC(=O)NC1=C(N(C)C2CCS(=O)(=O)C2)C(=O)c2ccccc2C1=O (stereo not drawn) | 54 | . | .
C#CCOCCOCCOCCNc1nc(N2CCN(C(=O)[C@H](CCCN=C(N)N)n3cc(C(N)[C@@H](C)CC)nn3)CC2)nc(N2CCN(C(=O)[C@H](CCCCN)n3cc([C@@H](N)[C@H](C)CC)nn3)CC2)n1 (stereo partly drawn) | 50 | . | .
CC(C)C[C@@H]1CN=C(N)N1C[C@@H]1CCCN1C[C@@H](C(C)C)N1C[C@@H](Cc2ccccc2)N(CCCC2CCCC2)C1=N | 55 | . | .
COc1cc(O)c(NC(C)=O)c2nonc12 | 87 | . | .
CCN(CCCNC(=O)CCn1c(=O)[nH]c2ccccc2c1=O)c1ccccc1 | -505* | -1 | 13
O=C(CCNC(=O)c1ccc(Cl)cc1)NCCCN1CCOCC1 | 48 | . | .
COc1ccc(-n2c(C)cc(/C=N/Nc3nnc(C)n3N)c2C)cc1 | 53 | . | .
Cc1ccc2nc(-c3ccc(NC(=S)NC4CC(C)(C)NC(C)(C)C4)cc3)sc2c1 | 50 | . | .
CCCCc1nn2c(N)c(/C=C3\C=Nc4ccccc43)c(=O)nc2s1 | -459* | 19 | 30
SMILES | Apaf1 activ | Rh110 act interf | Apaf-1 act conf2
CCCCOc1cc(C(=O)OCCN(CC)CC)ccc1N | 3 | . | .
Cc1cc(SCC(=O)N/N=C/c2ccc(O)c(O)c2O)c(C)cc1Br | 49 | . | .
CC(C)C(=O)Nc1ccc2nn(-c3ccc(F)cc3)nc2c1 | -95* | 17 | 15
CCCCCCOc1ccc(/C(C)=N/NC2=NCCN2)cc1[N+](=O)[O-] | 54 | . | .
[O-][n+]1c2ccccc2cc2ccccc21 | -386* | -9 | 9
CCC[C@@H](CN1CCC[C@H]1CN1C(N)=NC[C@@H]1Cc1ccccc1)N1C[C@@H](Cc2ccccc2)N(CCc2ccc(Cl)c(Cl)c2)C1=N | 78 | . | .
Cc1ccc(O)c([C@H](CCN(C(C)C)C(C)C)c2ccccc2)c1 | 1 | . | .
NS(=O)(=O)c1ccc(NC(=O)c2ccc3nccnc3c2)cc1 | -44* | 1 | 3
CCN(C(=O)c1coc(=O)c(Br)c1)c1ccc2c(c1)OCO2 | 59 | . | .
CC(NC(=O)c1ccco1)C(=O)OCc1cccc(C(F)(F)F)c1 (stereo not drawn) | -50* | 0 | 9
COC(=O)CCC(=O)OC1(C)C(=O)C=C2C=C(C3CC3)N(C3CCCCC3)C=C2C1=O (stereo not drawn) | 62 | . | .
COc1ccc(C(=O)Nc2ccccc2C(=O)N(Cc2ccco2)C(C(N)=O)C(C)C)cc1 (stereo not drawn) | -351* | 4 | 15
CNS(=O)(=O)Cc1ccc2[nH]cc(CCN(C)C)c2c1 | 1 | . | .
COc1cc(-c2ccc(Nc3ccccc3C(=O)O)c(OC)c2)ccc1Nc1ccccc1C(=O)O | 48 | . | .
C/C(=C\C(=S)Nc1ccccc1)Nc1ccc2ccccc2c1 | 41 | . | .
CCOC(=O)Nc1ccc2c(c1)N(C(=O)OCCN(C)C)c1ccccc1CC2 | -1 | . | .
O=C(Nc1ccc2ccccc2n1)Nc1cccs1 | -58* | -1 | 14
Cc1cnc(C(=O)Nc2ccc(C)c(S(=O)(=O)N(C)C)c2)cn1 | -47* | 8 | 9
Cc1[nH]c2ccccc2c1C(C#N)(C#N)C1C(=O)c2ccccc2C1=O | 73 | . | .
Nc1ccc2nn(-c3ccc(F)cc3)nc2c1 | 88 | . | .
COc1cccc(-c2cc(C(F)(F)F)n3nc(N)nc3n2)c1 | -44* | -11 | 10
Cc1cc(C(=O)N/N=C2\CC(=O)c3ccccc32)c(C)n1-c1ccc(F)cc1 | 69 | . | .
Cc1ccc(F)cc1NC(=S)NCCc1ccccc1 | -523* | -5 | 19
CC(C)c1ccc(-n2nc3ccc(N)cc3n2)cc1 | 63 | . | .
C#CCOCCOCCOCCNc1nc(N2CCN(C(=O)[C@H]([C@@H](C)CC)n3cc([C@@H](N)CO)nn3)CC2)nc(N2CCN(C(=O)[C@H](Cc3cc4ccccc4[nH]3)n3cc([C@@H](N)C(C)CC)nn3)CC2)n1 (stereo partly drawn) | 48 | . | .
SMILES | Apaf1 activ | Rh110 act interf | Apaf-1 act conf2
Cc1cc(C(=O)COc2cccc3cccnc23)c(C)n1C | 53 | . | .
CCCCC[n+]1ccn(C2=C([O-])c3ccccc3C(=O)/C2=N\S(=O)(=O)c2ccccc2)c1 | 53 | . | .
COc1ccc(OC)c(Nc2cc3ccccc3c(=O)[nH]2)c1 | 97 | . | .
CNC(=S)N(Cc1cc2ccc(OC)cc2[nH]c1=O)CC1CCCO1 (stereo not drawn) | -183* | 5 | 15
N#Cc1ccsc1NC(=O)c1ccc(Cl)c([N+](=O)[O-])c1 | 48 | . | .
c1ccc(C2(CN3CCNC[C@H]3Cc3cccc4ccccc34)CC2)cc1 | 53 | . | .
O=C(NCc1cccs1)c1cccc(S(=O)(=O)N2CCCCC2)c1 | 55 | . | .
COc1ccc(-c2cc(C(F)(F)F)n3ncc(C(=O)NCC4CCCO4)c3n2)cc1OC (stereo not drawn) | -496* | . | .
CC(C)(C)NC(=O)NC(=O)COC(=O)c1nc(-c2ccccc2)n(-c2cccc(C(F)(F)F)c2)n1 | -47* | 17 | 13
Nc1scc2c(C(=O)N/N=C/c3ccc(Cl)cc3)nn(-c3ccccc3)c(=O)c12 | 42 | . | .
O=C(COC(=O)c1cc(S(=O)(=O)N2CCc3ccccc3C2)ccc1Cl)NCc1ccco1 | 43 | . | .
Cc1cnc(C(=O)NC2CC(C)(C)Cc3c2cnn3-c2ccccc2)cn1 (stereo not drawn) | -85* | 1 | 7
Oc1ccc(/C=N/Nc2cc(N3CCCC3)nc(N3CCCC3)n2)cc1O | 60 | . | .
Cc1coc2c1C(=O)C(=O)c1c-2ccc2c1CCCC2(C)C | 77 | . | .
CN(C1=C(NC(=O)c2ccccc2)C(=O)c2ccccc2C1=O)C1CCS(=O)(=O)C1 (stereo not drawn) | 88 | . | .
